Experiment [1] deals with Staphylococcus aureus. In words: Antibacterial activity against Staphylococcus aureus ATCC 29213 assessed as reduction in bacterial growth incubated for 16 to 20 hrs by CLSI-based broth microdilution method. Format: functional. Conditions: time 16-20 hrs. In outline:
(§1)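 Broth microdilution following CLSI, in cation-adjusted Mueller-Hinton broth. Inoculum from a 4-6 h culture (~10^8 CFU/mL), diluted to ~10^6 CFU/mL. Water stocks were serially diluted in MHB (256 to 0.5 µg/mL) and mixed 1:1 with the inoculum. Plates ran 16-20 h at 37 °C. MIC was read visually. Each concentration was tested in duplicate, and the experiment was repeated at least twice.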
For orientation: In broth dilution the organism is exposed to a series of concentrations in liquid medium.

For experiment [2], the system named is Staphylococcus aureus. The experiment is described as follows: Resistance ratio of compound MIC for Staphylococcus aureus ATCC 29213 after 20 passages to compound MIC for Staphylococcus aureus ATCC 29213 after 16 to 20 hrs by CLSI-based broth microdilution method. Format: functional. In outline:
(§2)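 Serial passaging: after each 24 h MIC assay, cells grown at 1/2 MIC were transferred and the MIC assayed again, for 20 passages. Done with S. aureus, E. coli and MRSA. MIC plotted against days of passage. Experiment repeated twice.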

Experiment [3] deals with Escherichia coli. The experiment is described as follows: Bactericidal activity against early exponential phase of Escherichia coli ATCC 25922 at 6X MIC measured after 6 hrs by time-kill kinetic assay. Format: functional, organism-based. The gist of the method:
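An overnight culture was diluted 1:10,000 in MHB and shaken at 225 rpm and 37 °C for 2 h (early exponential phase), then exposed to compound. Samples taken at intervals were centrifuged, resuspended in PBS, plated as tenfold dilutions on MHA and incubated overnight at 37 °C. CFU/mL were counted. Biological replicates were run.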

Experiment [4] has as its system Escherichia coli. In words: Resistance ratio of compound MIC for Escherichia coli ATCC 25922 after 20 passages to compound MIC for Escherichia coli ATCC 25922 after 16 to 20 hrs by CLSI-based broth microdilution method. Format: functional. In outline: as §2
For experiment [5], the system named is Escherichia coli. The experiment is described as follows: Antibacterial activity against Escherichia coli ATCC 25922 assessed as reduction in bacterial growth incubated 16 to 20 hrs by CLSI-based broth microdilution method. Format: functional. Conditions: time 16-20 hrs. The gist of the method:
as §1

For three molecules, MIC, Ratio and Activity results are on record in ChEMBL document CHEMBL4673214, “Synthesis and antibacterial bioactivities of cationic deacetyl linezolid amphiphiles” (Eur J Med Chem, 2018).

Converted amounts (≈) assume the structure as drawn. The source made the active and inactive calls. The calls are words filed in the database; no cut-off is given here.

The term MIC denotes the least concentration at which growth counts as inhibited. With `CCn1cc(C(=O)O)c(=O)c2cc(F)c(N3CCNCC3)cc21` [NORFLOXACIN], the MIC with Staphylococcus aureus [1] was determined as 1 µg/mL (≈ 3.13 µM). Moreover, the Ratio in the experiment on Staphylococcus aureus [2] came out at 256.

Turning to `CO[C@@]1(NC(=O)[C@H](C(=O)O)c2ccc(O)cc2)C(=O)N2C(C(=O)O)=C(CSc3nnnn3C)CO[C@@H]21`, the result with Escherichia coli [3] was inactive.

For COLISTIN, in the experiment with Escherichia coli [4], the Ratio was 32. The MIC in the experiment with Escherichia coli [5] was determined as 0.5 µg/mL.
